# Reference: ChEMBL document CHEMBL6092204, “Synthesis of pyridyl pyrimidine hedgehog signaling pathway inhibitors and their antitumor activity in human pancreatic cancer” (Eur J Med Chem, 2024)
# pIC50: −log10 of the molar value.
# Assays:
# PANC-1 [1] = assay: Induction of apoptosis in human PANC-1 cells assessed as viable cells at 10 uM incubated for 48 hrs by Annexin V-FITC/PI staining based flow cytometry (reference value: 93.2 %); format: functional; conditions: read-out: Activity
# BXPC-3 [2] = assay: Inhibition of cell migration in human BXPC-3 cells incubated for 48 hrs by crystal violet staining based transwell assay; format: functional; conditions: dose 2.5-10 µM
# Summary of the method: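 Cells at 1.5×10^5 cells/mL in serum-free medium containing drug were added to the upper Transwell chamber (200 μL), with medium containing 10% FBS below. After 48 h, non-migrated cells were swabbed off. Inserts were fixed in 4% paraformaldehyde for 15-20 min and stained with 0.5% crystal violet. Cells were counted in four random fields at 100×; n = 3.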
# PANC-1 [3] = assay: Induction of apoptosis in human PANC-1 cells assessed as late apoptotic cells at 5 uM incubated for 48 hrs by Annexin V-FITC/PI staining based flow cytometry (reference value: 2.74 %); format: functional
# BXPC-3 [4] = assay: Induction of cell cycle arrest in human BXPC-3 cells assessed as accumulation at G1 phase at 5 uM incubated for 48 hrs by PI/RNase staining based flow cytometry (reference value: 84.2 %); format: functional
# [5] = Toxicity in BALB/c nude mouse xenografted with human BxPC-3 cells assessed as cellular edema in kidneys at 5 to 15 mg/kg, ip qd for 21 days by H and E staining based analysis; conditions: in vivo, 504 h
# [6] = Toxicity in BALB/c nude mouse xenografted with human BxPC-3 cells assessed as inflammatory infiltration in spleen at 5 to 15 mg/kg, ip qd for 21 days by H and E staining based analysis; conditions: in vivo, 504 h
# PANC-1 [7] = assay: Induction of apoptosis in human PANC-1 cells assessed as late apoptotic cells at 10 uM incubated for 48 hrs by Annexin V-FITC/PI staining based flow cytometry (reference value: 2.74 %); format: functional
# PANC-1 [8] = assay: Induction of apoptosis in human PANC-1 cells assessed as necrotic cells at 8 uM incubated for 48 hrs by Annexin V-FITC/PI staining based flow cytometry (reference value: 2.24 %); format: functional
# BXPC-3 [9] = assay: Induction of apoptosis in human BXPC-3 cells assessed as viable cells at 2.5 uM incubated for 48 hrs by Annexin V-FITC/PI staining based flow cytometry (reference value: 91.5 %); format: functional; conditions: read-out: Activity
# BXPC-3 [10] = assay: Induction of cell cycle arrest in human BXPC-3 cells assessed as accumulation at G1 phase at 2.5 uM incubated for 48 hrs by PI/RNase staining based flow cytometry (reference value: 84.2 %); format: functional
# PANC-1 [11] = assay: Inhibition of Hh signaling pathway in human PANC-1 cells assessed as reduction in Ptch1 mRNA level incubated for 48 hrs by qRT-PCR analysis; format: cell-based
# Summary of the method: (§1)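 Total RNA was extracted by column kit after 48 h treatment and checked spectrophotometrically. Gli1 and Ptch1 transcripts were quantified by real-time RT-qPCR with GAPDH as internal control. Results are fold change relative to the untreated group; three separate experiments.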
# BXPC-3 [12] = assay: Induction of cell cycle arrest in human BXPC-3 cells assessed as accumulation at G1 phase at 10 uM incubated for 48 hrs by PI/RNase staining based flow cytometry (reference value: 84.2 %); format: functional
# BxPC-3 [13] = assay: Antitumor activity aginst human BxPC-3 cells xenografted in BALB/c nude mouse assessed as decrease in tumor volume at 5 mg/kg, ip qd for 21 days relative to control; parameters: scale not given: the % may be the effect or the level left; conditions: time 21 day
# [14] = Toxicity in BALB/c nude mouse xenografted with human BxPC-3 cells assessed as inflammatory infiltration in heart at 5 to 15 mg/kg, ip qd for 21 days by H and E staining based analysis; conditions: in vivo, 504 h
# BXPC-3 [15] = assay: Induction of apoptosis in human BXPC-3 cells assessed as necrotic cells at 10 uM incubated for 48 hrs by Annexin V-FITC/PI staining based flow cytometry (reference value: 0.71 %); format: functional
# PANC-1 [16] = assay: Induction of cell cycle arrest in human PANC-1 cells assessed as accumulation at G1 phase at 2.5 uM incubated for 48 hrs by PI/RNase staining based flow cytometry (reference value: 82.0 %); format: functional
# PANC-1 [17] = assay: Inhibition of Hh signaling pathway in human PANC-1 cells assessed as reduction in Gli1 mRNA level incubated for 48 hrs by qRT-PCR analysis; format: cell-based; conditions: dose 2.5-10 µM; summary of the method: as §1
# [18] = Inhibition of Hh signaling pathway in mouse NIH3T3 cells incubated for 48 hrs by Gli luciferase reporter assay; format: cell-based; conditions: NIH3T3, 48 h
# Summary of the method: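 Reporter cells were seeded in 96-well plates, incubated overnight, then treated for 48 h. Lysate luciferase activity was measured with a dual-luciferase system, and firefly signal was normalised to Renilla.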
# [19] = Toxicity in BALB/c nude mouse xenografted with human BxPC-3 cells assessed as inflammatory infiltration in lung at 5 to 15 mg/kg, ip qd for 21 days by H and E staining based analysis; conditions: in vivo, 504 h
# [20] = Toxicity in BALB/c nude mouse xenografted with human BxPC-3 cells assessed as inflammatory infiltration in liver at 5 to 15 mg/kg, ip qd for 21 days by H and E staining based analysis; conditions: in vivo, 504 h
# BxPC-3 [21] = assay: Antitumor activity aginst human BxPC-3 cells xenografted in BALB/c nude mouse assessed as decrease in tumor volume at 15 mg/kg, ip qd for 21 days relative to control; parameters: scale not given: the % may be the effect or the level left; conditions: time 21 day
# [22] = Toxicity in BALB/c nude mouse xenografted with human BxPC-3 cells assessed as cellular edema in lung at 5 to 15 mg/kg, ip qd for 21 days by H and E staining based analysis; conditions: in vivo, 504 h
# PANC-1 [23] = assay: Induction of cell cycle arrest in human PANC-1 cells assessed as accumulation at G1 phase at 5 uM incubated for 48 hrs by PI/RNase staining based flow cytometry (reference value: 82.0 %); format: functional
# BXPC-3 [24] = assay: Induction of cell cycle arrest in human BXPC-3 cells assessed as accumulation at S phase at 10 uM incubated for 48 hrs by PI/RNase staining based flow cytometry (reference value: 8.18 %); format: functional
# BXPC-3 [25] = assay: Inhibition of Hh signaling pathway in human BXPC-3 cells assessed as reduction in Ptch1 mRNA level incubated for 48 hrs by qRT-PCR analysis; format: cell-based; summary of the method: as §1
# PANC-1 [26] = assay: Induction of apoptosis in human PANC-1 cells assessed as viable cells at 8 uM incubated for 48 hrs by Annexin V-FITC/PI staining based flow cytometry (reference value: 93.2 %); format: functional; conditions: read-out: Activity
# PANC-1 [27] = assay: Induction of apoptosis in human PANC-1 cells assessed as viable cells at 5 uM incubated for 48 hrs by Annexin V-FITC/PI staining based flow cytometry (reference value: 93.2 %); format: functional; conditions: read-out: Activity
# PANC-1 [28] = assay: Induction of apoptosis in human PANC-1 cells assessed as early apoptotic cells at 5 uM incubated for 48 hrs by Annexin V-FITC/PI staining based flow cytometry (reference value: 1.88 %); format: functional
compound,measurement,setting,value
CN(C)Cc1ccc(NC(=O)c2ccc(Nc3nccc(-c4cccnc4)n3)cc2)cc1,viability at 10 µM,PANC-1 [1],71%
same,inhibition,BXPC-3 [2],Dose-dependent-effect
same,Activity,PANC-1 [3],7.03%
same,Activity,BXPC-3 [4],83.9%
same,Activity,[5],Non-toxic
same,Activity,[6],Non-toxic
same,Activity,PANC-1 [7],22.3%
same,Activity,PANC-1 [8],2.16%
same,viability at 2.5 µM,BXPC-3 [9],88.5%
same,Activity,BXPC-3 [10],72.7%
same,inhibition,PANC-1 [11],Dose-dependent-effect
same,Activity,BXPC-3 [12],92.9%
same,Activity,BxPC-3 [13],73%
same,Activity,[14],Non-toxic
same,Activity,BXPC-3 [15],2.32%
same,Activity,PANC-1 [16],83.7%
same,inhibition,PANC-1 [17],Dose-dependent-effect
same,pIC50,[18],8.57
same,Activity,[19],Non-toxic
same,Activity,[20],Non-toxic
same,Activity,BxPC-3 [21],82%
same,Activity,[22],Non-toxic
same,Activity,PANC-1 [23],84.2%
same,Activity,BXPC-3 [24],3.11%
same,inhibition,BXPC-3 [25],Dose-dependent-effect
same,viability at 8 µM,PANC-1 [26],85.9%
same,viability at 5 µM,PANC-1 [27],87.3%
same,Activity,PANC-1 [28],3.29%
